From ChEMBL document CHEMBL1124239, “Decomposition of N-(2-chloroethyl)-N-nitrosocarbamoyl amino acid amides” (J Med Chem, 1988)

Tests used:
Mus musculus [1] = test: Increase in life span was tested after administration of single ip dose at 200 mg/kg (0.8 mmol/kg) in L1210 leukemia in mice; Toxic; assay type: toxicity, organism-based; set-up: dose 200 mg/kg, route intraperitoneal; conditions: in vivo
In short: (§1)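 L1210 leukemia-bearing mice got a single ip dose on the first day after transplantation. Read-out was median survival in days, treated (T) versus control (C). %ILS = (T − C)/C × 100. Doses are given in both mg/kg and mmol/kg; "tox" marks doses that were toxic.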

[2] = Rate constant at a concentration of 2.54M*10e-3 was determined; assay type: ADME
In short: (§2)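 Decomposition was followed in aqueous solution. Rate constants and half-lives were calculated assuming apparent first-order kinetics.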

Mus musculus [3] = test: Increase in life span was tested after administration of single maximal effective ip dose at 100 mg/kg (0.4 mmol/kg) in L1210 leukemia in mice; assay type: functional; conditions: route intraperitoneal; in short: as §1
[4] = Half-life evaluated in 0.1 M phosphate buffer, 37 degree Centigrade.; assay type: ADME; in short: as §2
Mus musculus [5] = test: Increase in life span was tested after administration of single ip dose at 40 mg/kg (0.16 mmol/kg) in L1210 leukemia mice; Toxic; assay type: toxicity, organism-based; set-up: dose 40 mg/kg, route intraperitoneal; conditions: in vivo; in short: as §1
Mus musculus [6] = test: Increase in life span was tested after administration of single maximal effective ip dose at 20 mg/kg (0.08 mmol/kg) in L1210 leukemia mice; assay type: functional; conditions: route intraperitoneal; in short: as §1
Mus musculus [7] = test: Increase in life span was tested after administration of single maximal effective ip dose at 20 mg/kg (0.11 mmol/kg) in L1210 leukemia in mice; assay type: functional; conditions: route intraperitoneal; in short: as §1
Mus musculus [8] = test: Increase in life span was tested after administration of single ip dose at 38 mg/kg (0.21 mmol/kg) in L1210 leukemia in mice; Toxic; assay type: toxicity, organism-based; set-up: dose 38 mg/kg, route intraperitoneal; conditions: in vivo; in short: as §1

SMILES	ILS (Mus musculus [1])	k [2] [min⁻¹]	ILS at 100 mg/kg (Mus musculus [3]) [%]	half-life [4] [min]	ILS (Mus musculus [5])	ILS at 20 mg/kg (Mus musculus [6]) [%]	ILS at 20 mg/kg (Mus musculus [7]) [%]	ILS (Mus musculus [8])
NC(=O)C1CCCN1C(=O)N(CCCl)N=O (stereo not given)	Toxic	0.00274	420	256	–	–	–	–
CC(C)C(NC(=O)N(CCCl)N=O)C(N)=O (stereo not given)	–	0.0452	–	15.5	Toxic	212	–	–
O=NN(CCCl)C(=O)NCCCl [CARMUSTINE]	–	–	–	–	–	–	115	Toxic
